From ChEMBL document CHEMBL1139354, “New derivatives of farnesylthiosalicylic acid (salirasib) for cancer treatment: farnesylthiosalicylamide inhibits tumor growth in nude mice models” (J Med Chem, 2009)
pIC50: −log10 of the molar value. Calls of active or inactive are those of the source. The calls are words filed in the database; no cut-off is given here.

Key:
PANC-1 [1] = assay: Effect on Ras signaling in human PANC1 cells assessed as inhibition of NRas-GTP level at 50 uM after 24 hrs by immunoblot method; type: functional; conditions: PANC-1, 24 h
In short: (§1)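 Cells were seeded at 1.5 × 10⁶ per 10-cm dish, grown 24 h, then exposed to 50 µM or 0.1% DMSO for 24 h. Lysates in Tris pH 7.6/MgCl2/NaCl/NP40/DTT buffer went through a GST-Raf-RBD pull-down, followed by immunoblots with pan-Ras or isoform-specific antibodies. Bands were detected by ECL and quantified by densitometry. Inhibition was calculated as control active-Ras % minus treated active-Ras % (mean ± SD).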

PANC-1 [2] = assay: Cytotoxicity against human PANC1 cells after 5 to 7 days; type: functional, cell-based
In short: (§2)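 U87 or Panc-1 cells were seeded at 5000 per well in DMEM/10% FCS and grown 24 h. Cells were then exposed to 6.25-100 µM in medium with 0.1% DMSO, or to vehicle. After 5-7 days cells were counted directly and IC50 was read from growth curves (2 independent experiments, n = 8, mean ± SD).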

[3] = Cytotoxicity against human U87 cells after 5 to 7 days; type: functional, cell-based, U-87MG ATCC; conditions: U-87 MG; in short: as §2
PANC-1 [4] = assay: Effect on Ras signaling in human PANC1 cells assessed as inhibition of KRas-GTP level at 50 uM after 24 hrs by immunoblot method; type: functional; conditions: PANC-1, 24 h; in short: as §1
PANC-1 [5] = assay: Effect on Ras signaling in human PANC1 cells assessed as inhibition of total Ras-GTP level at 50 uM after 24 hrs by immunoblot method; type: functional; conditions: PANC-1, 24 h; in short: as §1
[6] = Effect on Ras signaling in human U87 cells assessed as inhibition of NRas-GTP level at 50 uM after 24 hrs by immunoblot method; type: functional, cell-based; conditions: U-87MG ATCC; in short: as §1
[7] = Effect on Ras signaling in human U87 cells assessed as inhibition of total Ras-GTP level at 50 uM after 24 hrs by immunoblot method; type: functional, cell-based; conditions: U-87MG ATCC; in short: as §1
[8] = Effect on Ras signaling in human U87 cells assessed as inhibition of KRas-GTP level at 50 uM after 24 hrs by immunoblot method; type: functional, cell-based; conditions: U-87MG ATCC; in short: as §1
[9] = Effect on Ras signaling in human U87 cells assessed as inhibition of HRas-GTP level at 50 uM after 24 hrs by immunoblot method; type: functional, cell-based; conditions: U-87MG ATCC; in short: as §1
[10] = Cmax in Sprague-Dawley rat at 40 mg/kg, po; type: ADME, organism-based; design: dose 40 mg/kg, route oral; conditions: in vivo
[11] = AUC (0 to infinity) in Sprague-Dawley rat at 40 mg/kg, po; type: ADME, organism-based; design: time infinity, dose 40 mg/kg, route oral; conditions: plasma
[12] = Elimination half life in Sprague-Dawley rat at 40 mg/kg, po; type: ADME, organism-based; design: dose 40 mg/kg, route oral; conditions: in vivo
PANC-1 [13] = assay: Effect on Ras signaling in human PANC1 cells assessed as decrease in phospho-AKT level at 50 uM after 24 hrs by immunoblot method; type: functional, cell-based
In short: (§3)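 Cells were seeded at 1.5 × 10⁶ per 10-cm dish, grown overnight in 10% FCS, then treated with 50 µM or 0.1% DMSO for 24 h. Lysates in Tris pH 7.6/MgCl2/NaCl/NP40/DTT buffer were immunoblotted for phospho-ERK1/2 and phospho-Akt, with β-tubulin as loading reference. Detection was by ECL.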

PANC-1 [14] = assay: Antitumor activity against human PANC1 cells xenografted CD1-Nu mouse at 100 mg/kg, po daily assessed as decrease in tumor weight after 18 days
PANC-1 [15] = assay: Effect on Ras signaling in human PANC1 cells assessed as decrease in phospho-ERK level at 50 uM after 24 hrs by immunoblot method; type: functional, cell-based; in short: as §3
U-87MG ATCC = assay: Antitumor activity against human U87 cells xenografted CD1-Nu mouse at 100 mg/kg, po twice daily assessed as increase tumor volume after 9 days; type: functional, organism-based; design: dose 100 mg/kg
In short: (§4)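 Nude mice under ketamine/xylazine received 5 × 10⁵ U87 cells into the striatum (1 µL/min for 5 min). Gd-DTPA contrast MRI on day 4 confirmed tumors and mice were grouped by size. From day 5 they received 100 mg/kg orally twice a day in corn oil, or vehicle. Tumor volumes were read from T1-weighted follow-up MRI. Normalized growth was taken as (follow-up volume − initial volume)/initial volume (n = 7, Mann-Whitney).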

[16] = Effect on Ras signaling in human U87 cells assessed as decrease in phospho-ERK level at 50 uM after 24 hrs by immunoblot method; type: functional, cell-based; conditions: U-87MG ATCC; in short: as §3
[17] = Effect on Ras signaling in human U87 cells assessed as decrease in phospho-AKT level at 50 uM after 24 hrs by immunoblot method; type: functional, cell-based; conditions: U-87MG ATCC; in short: as §3
[18] = Elimination half life in Sprague-Dawley rat at 100 mg/kg, po; type: ADME, organism-based; design: dose 100 mg/kg, route oral; conditions: in vivo
In short: (§5)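 Male Sprague-Dawley rats (275-285 g) given a single oral dose of 100 mg/kg in corn oil. Arterial blood was taken under anesthesia at 10-330 min (4 animals per time point). Plasma was protein-precipitated with acetonitrile, propranolol served as internal standard, and samples were run on isocratic C18 LC-MS/MS (calibration 1-2500 ng/mL). Parameters came from a noncompartmental fit of the mean concentration-time data.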

[19] = Cmax in Sprague-Dawley rat at 100 mg/kg, po; type: ADME, organism-based; design: dose 100 mg/kg, route oral; conditions: in vivo; in short: as §5
[20] = Antitumor activity against human U87 cells xenografted CD1-Nu mouse at 100 mg/kg, po twice daily assessed as inhibition of tumor growth after 4 days; type: functional, U-87MG ATCC; conditions: U-87 MG, 96 h; in short: as §4
[21] = Antitumor activity against human U87 cells xenografted CD1-Nu mouse at 100 mg/kg, po twice daily assessed as inhibition of tumor growth after 9 days; type: functional, U-87MG ATCC; conditions: U-87 MG, 216 h; in short: as §4
[22] = AUC (0 to infinity) in Sprague-Dawley rat at 100 mg/kg, po; type: ADME, organism-based; design: time infinity, dose 100 mg/kg, route oral; conditions: plasma; in short: as §5

`CC(C)=CCC/C(C)=C/CC/C(C)=C/CSc1ccccc1C(=O)N(C)C` gave an inhibition at 50 µM (PANC-1 [1]) of 13.6%, a pIC50 (PANC-1 [2]) of 4.66 and a pIC50 [3] of 4.70. For the same compound, the inhibition at 50 µM (PANC-1 [4]) was 48%, the inhibition at 50 µM (PANC-1 [5]) was 38.6% and the inhibition [6] was 41%. For the same compound, the inhibition [7] was 45.4%, the inhibition [8] was 28% and the inhibition [9] was 14%.

With `CC(C)=CCC/C(C)=C/CC/C(C)=C/CSc1ccccc1C(=O)O` [SALIRASIB] the Cmax [10] was 2160 ng/mL, the pIC50 (PANC-1 [2]) was 4.46 and the pIC50 [3] was 4.30. The AUC(0-inf) [11] was 6210 ng·h/mL and the half-life [12] was 2.36 h.

`CC(C)=CCC/C(C)=C/CC/C(C)=C/CSc1ccccc1C(N)=O` gave an inhibition at 50 µM (PANC-1 [1]) of 8.6%, a pIC50 (PANC-1 [2]) of 4.70 and a pIC50 [3] of 5.00. For the same compound, the Activity (PANC-1 [13]) was “inactive”, the inhibition at 50 µM (PANC-1 [4]) was 56% and the inhibition at 50 µM (PANC-1 [5]) was 37.4%. The Activity (PANC-1 [14]) was “Active”, the inhibition [6] was 37.3% and the Activity (PANC-1 [15]) was “inactive”. The Activity (U-87MG ATCC) was “Active”, the inhibition [7] was 33% and the inhibition [8] was 50.8%. The Activity [16] was “Active”, the Activity [17] was “Active” and the half-life [18] was 5.23 h. For the same compound, the Cmax [19] was 371 ng/mL, the inhibition in vivo at 100 mg/kg [20] was 80% and the inhibition in vivo at 100 mg/kg [21] was 50%. The AUC(0-inf) [22] was 1810 ng·h/mL.

Compound `COCOC(=O)c1ccccc1SC/C=C(\C)CC/C=C(\C)CCC=C(C)C` has a pIC50 (PANC-1 [2]) of 4.92, a pIC50 [3] of 5.00 and an inhibition at 50 µM (PANC-1 [4]) of 19.9%. The inhibition at 50 µM (PANC-1 [5]) was 2.6%, the inhibition [6] was 5.1% and the inhibition [8] was 4.8%.

In the case of `CC(C)=CCC/C(C)=C/CC/C(C)=C/CSc1ccccc1C(=O)OC(C)C`, the pIC50 (PANC-1 [2]) was 4.15 and the pIC50 [3] was 4.28.

Work on `COC(=O)c1ccccc1SC/C=C(\C)CC/C=C(\C)CCC=C(C)C` yielded a pIC50 (PANC-1 [2]) of 4.52, a pIC50 [3] of 5.00 and an inhibition at 50 µM (PANC-1 [4]) of 11.9%. The inhibition at 50 µM (PANC-1 [5]) was 5.3%, the inhibition [6] was 18.7% and the inhibition [8] was 23.8%.

With `CNC(=O)c1ccccc1SC/C=C(\C)CC/C=C(\C)CCC=C(C)C` the inhibition at 50 µM (PANC-1 [1]) was 18.8%, the pIC50 (PANC-1 [2]) was 5.00 and the pIC50 [3] was 4.74. It also gave an inhibition at 50 µM (PANC-1 [4]) of 52%, an inhibition at 50 µM (PANC-1 [5]) of 39.7% and an inhibition [6] of 22.5%. It also gave an inhibition [7] of 34.7% and an inhibition [8] of 32.6%.

Work on `CC(C)=CCC/C(C)=C/CC/C(C)=C/CSc1ccccc1C(=O)OCc1ccccc1` yielded a pIC50 (PANC-1 [2]) of 4.02 and a pIC50 [3] of 4.52.
